Measurements as given in ChEMBL document CHEMBL1125034, “Design and synthesis of 4H-3,1-benzoxazin-4-ones as potent alternate substrate inhibitors of human leukocyte elastase” (J Med Chem, 1990).
pKi: −log10 of the molar value.

How the values were obtained:
[1] = Alkaline hydrolysis rate of the compound; assay type: ADME
Outline: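 Alkaline hydrolysis rate constants measured at several pH values at 25 °C. Loss of the long-wavelength UV chromophore (λmax typically 300-345 nm) was followed by spectrophotometer.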

[2] = Partition coefficient (logD7.4); assay type: physicochemical; conditions: octanol/water, pH 7.4
Neutrophil elastase = target: T1, Neutrophil elastase (Homo sapiens, UniProt P08246); assay: Inhibition of human leukocyte elastase
T1 sequence (P08246 whole entry): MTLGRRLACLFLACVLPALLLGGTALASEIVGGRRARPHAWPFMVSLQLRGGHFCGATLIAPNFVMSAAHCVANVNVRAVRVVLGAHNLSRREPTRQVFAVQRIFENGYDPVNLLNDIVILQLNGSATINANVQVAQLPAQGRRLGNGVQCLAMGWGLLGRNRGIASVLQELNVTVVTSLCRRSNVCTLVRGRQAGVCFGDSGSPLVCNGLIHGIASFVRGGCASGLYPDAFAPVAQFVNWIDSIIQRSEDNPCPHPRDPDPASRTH

[3] = target: T2, Neutrophil elastase (Homo sapiens) (UniProt P08246); assay: Component acylation rate constant for interaction with human leukocyte elastase
T2 sequence (whole entry): T1 sequence (P08246 whole entry)

[4] = target: T2, Neutrophil elastase (Homo sapiens); assay: Component deacylation rate constant for interaction with human leukocyte elastase

Compound	Log kOH- [1]	logD [2]	pKi (Neutrophil elastase)	Log kon [3]	Log koff [4]
O=c1oc(SCc2ccccc2)nc2ccccc12	2.33	3.6	7.40		
CC(=O)Nc1ccc2c(=O)oc(NC(C)C)nc2c1	0.92	1.2	6.83		
CCC(C)CNc1nc2cccc(C)c2c(=O)o1 (centres undefined)			6.18	2.05	-4.13
CCCCN(CCCC)c1nc2ccccc2c(=O)o1	-0.57		5.34	2.43	-2.91
CCCc1cccc2nc(OCC)oc(=O)c12	1.17		9.64	5.49	-4.15
COC(=O)[C@H](Nc1nc2ccccc2c(=O)o1)c1ccccc1	1.39	2.6	7.56		
Cc1cc(C)c2c(=O)oc(NC(C)C)nc2c1	-0.23		8.23	3.41	-4.82
Cc1cccc2c(=O)oc(C(F)(F)F)nc12	3.09		6.27	4	
NC(=O)[C@H](Cc1ccccc1)Nc1nc2ccccc2c(=O)o1	1.26		6.50	3.08	-3.42
NC(=O)[C@@H]1CCCN1c1nc2ccccc2c(=O)o1	1.21	0.4	6.62		
CCCCCCNc1nc2ccccc2c(=O)o1	0.96	3.8			
CCSc1nc2cc(OC)c(OC)cc2c(=O)o1	1.1		5.92	5	
COc1cc2nc(SCc3c[nH]cn3)oc(=O)c2cc1OC	1.31		5.96	3.84	-2.12
CCOc1nc2cc(N)cc(CC)c2c(=O)o1	-0.54	2.7	8.00		
Cc1cc(N)cc2nc(NC(C)C)oc(=O)c12	-1.09		7.11	2.36	-4.75
Cc1nc2ccccc2c(=O)o1	1.69	1.3	5.32		
Cc1ccc2nc(C)oc(=O)c2c1	1.36	1.8	4.46		
O=C(c1nc2ccccc2c(=O)o1)[C@@H]1CCCN1	1.69		5.95	2.95	-3
Cc1nc2c(N)cccc2c(=O)o1	2.61		5.10	3.3	

Compound	Log kOH- [1]	logD [2]	pKi (Neutrophil elastase)	Log kon [3]	Log koff [4]
O=c1oc(-c2ccccc2)nc2ccccc12	1.79		5.02	4	
CSc1nc2cccc(C)c2c(=O)o1	1.9		8.85	5.4	-3.45
Nc1ccc(CNc2nc3ccccc3c(=O)o2)cc1	1.36	2	5.91		
CCOc1nc2cccc(C(Br)Br)c2c(=O)o1	2.5		9.33	7	-2.33
CC(C)NC(=O)[C@H](CC(N)=O)Nc1nc2ccccc2c(=O)o1	1.45	0.2	5.67		
COC(=O)C(Nc1nc2ccccc2c(=O)o1)c1ccccc1 (centres undefined)	1.39	2.6	7.33		
CCC(CC)Nc1nc2cccc(C)c2c(=O)o1			6.14	3.89	-2.25
O=c1oc(Nc2ccccc2)nc2ccccc12	1.18	3.5	4.96		
O=c1oc(NC2CCCCC2)nc2ccccc12	0.89	3.5	6.95		
Cc1cccc2nc(NC(C)C)oc(=O)c12	0.41	3			
COc1cccc2nc(Nc3ccccc3)oc(=O)c12	0.41	3.1	3.80		
Cc1ccc2c(=O)oc(NC(C)C)nc2c1C	0.46	3.8	6.15		
Cc1nc2c(C)cccc2c(=O)o1	1.18	2.1	5.13		
Cc1cccc2nc(OCC(C)C)oc(=O)c12			8.80	3.85	-4.95
COC(=O)[C@H](CC(C)C)Nc1nc2cccc(C)c2c(=O)o1	0.59	3.7	6.60		
O=c1oc(NCc2ccccc2)nc2ccccc12	1.12	2.8	6.02		
CC(C)Cc1nc2ccccc2c(=O)o1			5.59	4.3	
CCOC(=O)CCCNc1nc2ccccc2c(=O)o1	1.21	2.3	4.73		
Cc1cccc2nc(C(F)(F)C(F)(F)C(F)(F)F)oc(=O)c12	2.75	2.9	7.51		

Compound	Log kOH- [1]	logD [2]	pKi (Neutrophil elastase)	Log kon [3]	Log koff [4]
CCc1cc(N)cc2nc(N3CCCC3C(=O)N[C@@H](CC(C)C)C(N)=O)oc(=O)c12 (some centres undefined)	-1.08	1.6	6.94		
O=c1oc(C(F)(F)F)nc2ccccc12	3.52	1.9	6.77		
CCCNc1nc2cccc(C)c2c(=O)o1				4.75	-3.47
NC(=O)C1CCCN1c1nc2ccccc2c(=O)o1 (centres undefined)	1.21	0.4	6.75		
CCc1ccc2c(=O)oc(NC(C)C)nc2c1	0.69	3.2	6.74		
Cc1cccc2c(=O)oc(C(C)(C)C)nc12	0.82	4	4.26		
CC(C)NC(=O)[C@H](CCC(N)=O)Nc1nc2ccccc2c(=O)o1	1.3	-0.3	6.26		
CCSc1nc2ccccc2c(=O)o1	2.19	3	8.09		
CNc1nc2ccccc2c(=O)o1	1.38	1.7			
CCSc1nc2c(C)cccc2c(=O)o1	2.01		7.55	6.3	
CCCCNc1nc2ccccc2c(=O)o1	1.09	3.1			
CC(C)N(c1nc2ccccc2c(=O)o1)C(C)C	0.79	3.7	5.59		
CCCC(C)Nc1nc2cccc(C)c2c(=O)o1 (centres undefined)			6.13	3.7	-2.43
CC[C@H](C)[C@H](Nc1nc2ccccc2c(=O)o1)C(=O)OC	1.32	2.6	6.67		
COC(=O)[C@H](CC(C)C)Nc1nc2cc(C)cc(C)c2c(=O)o1	-0.18	4	5.90		
CCSc1nc2ccc(NC(C)=O)cc2c(=O)o1	2.24		5.84	4	
CCc1cc(N)cc2nc(NC(C)C)oc(=O)c12	-1.26	1.6	7.77		
CCc1cccc2c(=O)oc(NC(C)C)nc12			6.00	4.38	-1.62
Cc1nc2cc3ccccc3cc2c(=O)o1	2.19	2.8	5.14		
